Values after ≈ are worked out from the molar mass of the structure shown. Active and inactive are the calls of the source. No cut-off for these calls is given here.
How the values were obtained:
[1] = test system: Mycolicibacterium smegmatis; assay: Antimycobacterial activity against Mycobacterium smegmatis mc2155 assessed as inhibition of bacterial growth incubated for 48 hrs by broth microdilution method; assay type: functional; settings: MC2 155
[2] = test system: Mycobacterium tuberculosis; assay: Antimycobacterial activity against Mycobacterium tuberculosis H37Rv ATCC 27294 assessed as inhibition of bacterial growth by agar plate dilution method; assay type: functional
In short: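 MIC determined by agar plate dilution method; isoniazid and rifampin run as references.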

[3] = test system: Mycobacterium tuberculosis; assay: Antimycobacterial activity against non-replicating Mycobacterium tuberculosis H37Rv expressing pFCA-LuxAB assessed as bacterial growth inhibition incubated for 10 days under anerobic condition by low oxygen recovery assay; assay type: functional; settings: 240 h, time 10 day
[4] = test system: Mycobacterium tuberculosis; assay: Antimycobacterial activity against replicating Mycobacterium tuberculosis H37Ra assessed as inhibition of bacterial growth incubated for 7 days by MABA assay; assay type: functional; settings: time 7 day
[5] = test system: Mycobacterium tuberculosis; assay: Antimycobacterial activity against replicating Mycobacterium tuberculosis H37Rv assessed as inhibition of bacterial growth incubated for 7 days by MABA assay; assay type: functional; settings: time 7 day
[6] = Cytotoxicity against human PBMC assessed as reduction in cell growth after 72 hrs by MTT assay; assay type: tissue-based
[7] = test system: Mycobacterium tuberculosis; assay: Inhibition of mycolic acid biosynthesis in Mycobacterium tuberculosis H37Ra assessed as reduction in keto-mycolate production at 5XMIC incubated for 7 days by TLC analysis; assay type: functional; settings: for inhibition (INH): time 7 day
[8] = test system: Mycobacterium tuberculosis; assay: Inhibition of mycolic acid biosynthesis in Mycobacterium tuberculosis H37Ra assessed as reduction in methoxy-mycolate production at 5XMIC incubated for 7 days by TLC analysis; assay type: functional; settings: time 7 day
[9] = Inhibition of Mycobacterium smegmatis mc2155 menG assessed as inhibition of 2-methyl-3-(3,7,11-trimethyldodeca-2,6,10-trienyl)naphthalene-1,4-dione formation using 2-(3,7,11-trimethyldodeca-2,6,10-trienyl)naphthalene-1,4-dione as substrate incubated for 3 hrs in presence of SAM by HPLC analysis; design: species or system Mycolicibacterium smegmatis MC2 155
[10] = Inhibition of Mycobacterium tuberculosis H37Ra menG assessed as inhibition of 2-methyl-3-(3,7,11-trimethyldodeca-2,6,10-trienyl)naphthalene-1,4-dione formation using 2-(3,7,11-trimethyldodeca-2,6,10-trienyl)naphthalene-1,4-dione as substrate incubated for 3 hrs in presence of SAM by HPLC analysis
[11] = test system: Mycobacterium tuberculosis; assay: Inhibition of mycolic acid biosynthesis in Mycobacterium tuberculosis H37Ra assessed as reduction in alfa-mycolate production at 5XMIC incubated for 7 days by TLC analysis; assay type: functional; settings: for inhibition (INH): time 7 day
[12] = test system: Mycobacterium tuberculosis; assay: Antimycobacterial activity against dormant Mycobacterium tuberculosis H37Ra assessed as inhibition of bacterial growth at 30 ug/ml incubated for 10 days in presence of Vit-K2 measured following 27 days of culturing on agar plate […] relative to control; assay type: functional; settings: dose 30 µg/ml; time 37 day
In short: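 Dormant H37Ra: 2×10⁶ bacteria/ml in sealed vials, 37 °C, 25 rpm. Cultures with compound (3 or 30 µg/ml) plus 1 mM Vit-K2 grown 10 days, then CFU counted on 7H10 agar after 27 days; comparison with 1 mM Vit-K2 set.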

[13] = test system: Mycobacterium tuberculosis; assay: Inhibition of respiratory system in dormant Mycobacterium tuberculosis H37Ra assessed as reduction in ATP production at 20 to 80 ug/ml measured on day 3 to 9 following drug addition by microplate reader analysis; assay type: functional; settings: dose 20-80 µg/ml, time 3-9 day

Compound | MIC [1] [µg/mL] | MIC [2] [µg/mL] | MIC [3] [µg/mL] | MIC [4] [µg/mL] | MIC [5] [µg/mL] | IC50 [6] [µg/mL] | inhibition (INH) [7] [%] | inhibition (INH) [8] [%] | IC50 [9] [µg/mL] | IC50 [10] [µg/mL] | inhibition (INH) [11] [%] | fold change (FC) [12] | inhibition ([7]; time 7.0 day) | inhibition ([11]; time 7.0 day) | inhibition [13]
NNC(=O)c1ccncc1 [ISONIAZID] | 6.1 (≈ 44.5 µM) | 0.4 (≈ 2.92 µM) | > 128 | 0.3 (≈ 2.19 µM) | 0.43 (≈ 3.14 µM) | 71.7 (≈ 523 µM) | – | – | – | – | – | – | – | – | –
CCCCCCC(=O)Oc1cccc(Nc2nc3ccccc3c(=O)o2)c1 | 50 (≈ 136 µM) | – | > 100 | > 100 | > 100 | 176 (≈ 481 µM) | – | – | – | – | – | – | – | – | –
CCOc1ccc(C(=O)OCCCOc2cccc(Nc3nc4ccccc4c(=O)o3)c2)cc1 | > 100 | – | > 100 | > 100 | > 100 | 102 (≈ 223 µM) | – | – | – | – | – | – | – | – | –
CCCCOc1ccc(C(=O)OCCCOc2cccc(Nc3nc4ccccc4c(=O)o3)c2)cc1 | 25 (≈ 51.2 µM) | – | 9.41 (≈ 19.3 µM) | 6.32 (≈ 12.9 µM) | 7.28 (≈ 14.9 µM) | 117 (≈ 239 µM) | 31 | 36 | 29.71 | 20.06 | 100 | – | – | – | –
CCCCCCCCCC(=O)Oc1cccc(Nc2nc3ccccc3c(=O)o2)c1 | 25 (≈ 61.2 µM) | – | 53.3 (≈ 130 µM) | 29.6 (≈ 72.4 µM) | 33 (≈ 80.7 µM) | 195 (≈ 476 µM) | – | – | – | – | – | – | – | – | –
CC(C)=CCOc1cccc(NC(=O)Nc2ccccc2C)c1 | – | – | – | – | 5.2 (≈ 16.8 µM) | – | – | – | – | – | – | – | – | – | –
CC(=O)Oc1cccc(Nc2nc3ccccc3c(=O)o2)c1 | 100 (≈ 338 µM) | – | 80.3 (≈ 271 µM) | > 100 | > 100 | 131 (≈ 444 µM) | – | – | – | – | – | – | – | – | –
CC(C)=CCC/C(C)=C/COc1ccc(C(=O)OCCCOc2cccc(Nc3nc4ccccc4c(=O)o3)c2)cc1 | 6.3 (≈ 11.1 µM) | 3.5 (≈ 6.15 µM) | 2.94 (≈ 5.17 µM) | 3.93 (≈ 6.91 µM) | 3.48 (≈ 6.12 µM) | 134 (≈ 236 µM) | 100 | 100 | 11.76 | 9.11 | 100 | 2.9 | – | – | –
CCCCCCCC/C=C/CCCCCCCC(=O)Oc1cccc(Nc2nc3ccccc3c(=O)o2)c1 | 50 (≈ 96.4 µM) | – | 68.9 (≈ 133 µM) | 51.4 (≈ 99.2 µM) | 47.4 (≈ 91.3 µM) | 179 (≈ 344 µM) | – | – | – | – | – | – | – | – | –
CCC(=O)Oc1cccc(Nc2nc3ccccc3c(=O)o2)c1 | 100 (≈ 322 µM) | – | 98.5 (≈ 317 µM) | > 100 | > 100 | 180 (≈ 579 µM) | – | – | – | – | – | – | – | – | –
CCCC(=O)Oc1cccc(Nc2nc3ccccc3c(=O)o2)c1 | > 100 | – | > 100 | > 100 | > 100 | 199 (≈ 615 µM) | – | – | – | – | – | – | – | – | –
CCCCCCCC/C=C/CCCCCCCCOc1ccc(C(=O)OCCCOc2cccc(Nc3nc4ccccc4c(=O)o3)c2)cc1 | 12.5 (≈ 18.3 µM) | – | 35.9 (≈ 52.6 µM) | 19.6 (≈ 28.7 µM) | 18.7 (≈ 27.4 µM) | 150 (≈ 219 µM) | – | – | – | – | – | – | – | – | –
CCCCCC(=O)Oc1cccc(Nc2nc3ccccc3c(=O)o2)c1 | > 100 | – | > 100 | > 100 | > 100 | 186 (≈ 529 µM) | – | – | – | – | – | – | – | – | –
CCCCCOc1ccc(C(=O)OCCCOc2cccc(Nc3nc4ccccc4c(=O)o3)c2)cc1 | 25 (≈ 49.7 µM) | – | 9.02 (≈ 17.9 µM) | 8.16 (≈ 16.2 µM) | 7.01 (≈ 13.9 µM) | 142 (≈ 282 µM) | 37 | 48 | 27.19 | 20.88 | 100 | – | – | – | –
CCCCC(=O)Oc1cccc(Nc2nc3ccccc3c(=O)o2)c1 | > 100 | – | > 100 | > 100 | > 100 | 201 (≈ 595 µM) | – | – | – | – | – | – | – | – | –
COc1ccc(C(=O)OCCCOc2cccc(Nc3nc4ccccc4c(=O)o3)c2)cc1 | > 100 | – | 40 (≈ 89.6 µM) | 8.16 (≈ 18.3 µM) | 9.71 (≈ 21.7 µM) | 162 (≈ 364 µM) | – | – | – | – | – | – | – | – | –
CCCCCCCCOc1ccc(C(=O)OCCCOc2cccc(Nc3nc4ccccc4c(=O)o3)c2)cc1 | 12.5 (≈ 23 µM) | – | 18.9 (≈ 34.8 µM) | 16.2 (≈ 29.8 µM) | 12.4 (≈ 22.8 µM) | 154 (≈ 283 µM) | – | – | – | – | – | – | – | – | –
CCCCCCOc1ccc(C(=O)OCCCOc2cccc(Nc3nc4ccccc4c(=O)o3)c2)cc1 | 6.3 (≈ 12.2 µM) | – | 5.32 (≈ 10.3 µM) | 5.83 (≈ 11.3 µM) | 6.12 (≈ 11.8 µM) | 123 (≈ 238 µM) | – | 61 | 16.33 | 13.53 | – | – | Active | Active | –
CCCCCCCCCCCCCCCCCCOc1ccc(C(=O)OCCCOc2cccc(Nc3nc4ccccc4c(=O)o3)c2)cc1 | 12.5 (≈ 18.3 µM) | – | 38.2 (≈ 55.7 µM) | 60.4 (≈ 88.2 µM) | 56.1 (≈ 81.9 µM) | 158 (≈ 231 µM) | – | – | – | – | – | – | – | – | –
CCCCCCCCCCOc1ccc(C(=O)OCCCOc2cccc(Nc3nc4ccccc4c(=O)o3)c2)cc1 | 100 (≈ 175 µM) | – | 45.1 (≈ 78.7 µM) | 38 (≈ 66.4 µM) | 32.1 (≈ 56.1 µM) | 173 (≈ 303 µM) | – | – | – | – | – | – | – | – | –
CO[C@H]1/C=C/O[C@@]2(C)Oc3c(C)c(O)c4c(O)c(c(/C=N/N5CCN(C)CC5)c(O)c4c3C2=O)NC(=O)/C(C)=C\C=C\[C@H](C)[C@H](O)[C@@H](C)[C@@H](O)[C@@H](C)[C@H](OC(C)=O)[C@@H]1C [RIFAMPIN] | 1.5 (≈ 1.82 µM) | 0.01 (≈ 0.0122 µM) | 0.04 (≈ 0.0486 µM) | 0.02 (≈ 0.0243 µM) | 0.01 (≈ 0.0122 µM) | 62.9 (≈ 76.5 µM) | – | – | – | – | – | – | – | – | –
CCCOc1ccc(C(=O)OCCCOc2cccc(Nc3nc4ccccc4c(=O)o3)c2)cc1 | 12.5 (≈ 26.3 µM) | – | 15.3 (≈ 32.2 µM) | 10 (≈ 21.1 µM) | 11.7 (≈ 24.7 µM) | 145 (≈ 306 µM) | – | – | – | – | – | – | – | – | –
CC(C)=CCC/C(C)=C/CC/C(C)=C/COc1ccc(C(=O)OCCCOc2cccc(Nc3nc4ccccc4c(=O)o3)c2)cc1 | 3.2 (≈ 5.03 µM) | 2.9 (≈ 4.55 µM) | 2.15 (≈ 3.38 µM) | 2.71 (≈ 4.26 µM) | 2.97 (≈ 4.66 µM) | 169 (≈ 266 µM) | 100 | 100 | 10.88 | 6.25 | 100 | 4.1 | – | – | Active
O=c1oc(Nc2cccc(O)c2)nc2ccccc12 | 25 (≈ 98.3 µM) | – | 40.1 (≈ 158 µM) | 66.2 (≈ 260 µM) | 75.2 (≈ 296 µM) | 173 (≈ 682 µM) | – | – | – | – | – | – | – | – | –
CC(C)=CCOc1ccc(C(=O)OCCCOc2cccc(Nc3nc4ccccc4c(=O)o3)c2)cc1 | 12.5 (≈ 25 µM) | – | > 100 | > 100 | > 100 | 190 (≈ 380 µM) | – | – | – | – | – | – | – | – | –
CCCCCCCCC(=O)Oc1cccc(Nc2nc3ccccc3c(=O)o2)c1 | > 100 | – | > 100 | > 100 | > 100 | 171 (≈ 434 µM) | – | – | – | – | – | – | – | – | –
CCCCCCCCCOc1ccc(C(=O)OCCCOc2cccc(Nc3nc4ccccc4c(=O)o3)c2)cc1 | 50 (≈ 89.5 µM) | – | 31 (≈ 55.6 µM) | 37.1 (≈ 66.5 µM) | 41.8 (≈ 74.9 µM) | 169 (≈ 303 µM) | – | – | – | – | – | – | – | – | –
CCCCCCCOc1ccc(C(=O)OCCCOc2cccc(Nc3nc4ccccc4c(=O)o3)c2)cc1 | > 100 | – | > 100 | > 100 | > 100 | 181 (≈ 341 µM) | – | – | – | – | – | – | – | – | –
CCCCCCCC(=O)Oc1cccc(Nc2nc3ccccc3c(=O)o2)c1 | > 100 | – | > 100 | > 100 | > 100 | 190 (≈ 499 µM) | – | – | – | – | – | – | – | – | –
CCCCCCCCCCCCCCCC(=O)Oc1cccc(Nc2nc3ccccc3c(=O)o2)c1 | 100 (≈ 203 µM) | – | > 100 | > 100 | > 100 | 182 (≈ 369 µM) | – | – | – | – | – | – | – | – | –

Source: ChEMBL document CHEMBL4706595, “1,3-Oxazine-2-one derived dual-targeted molecules against replicating and non-replicating forms of Mycobacterium tuberculosis” (Eur J Med Chem, 2020)
